Consider five compounds from publication PMC11447725 (ACS Omega, 2024).

The conditions of data set [1]: pH 7.4; cited from earlier work.
The nature of data set [2]: Stock solution stability at −30 ± 10 °C. The format is physicochemical. The conditions noted are these: for observed conc. after storage: stock solution in methanol, 22 days; for observed conc. after storage / accuracy after storage: n = 3; for time stable in stock solution / accuracy after storage: stock solution; for accuracy after storage: 22 days (text: 20 days), vs fresh. The procedure, abridged:
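HHC and IS methanol stocks were diluted in methanol to 375 and 110 ng/mL (n = 3) and stored at −30 ± 10 °C for 22 days. Peak responses by LC-MS/MS were compared with freshly prepared stocks, and results were checked against nominal values (precision within 15%, accuracy within ±15%).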

Data set [3] in a line: Pharmacokinetics of HHC in plasma after single oral administration in mice. The settings on record: 40 mg/kg. The format is in vivo. In short, it runs like this: (§1)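 Male mice (18–22 g, acclimatised 1 week) received a single 40 mg/kg dose, IP or by oral gavage, in 0.1% DMSO diluted in 1% hydroxyethyl cellulose (10 μL/g). Four mice per time point (predose, 5–30 min, 1, 2, 4, 8, 24 h) were bled from the left ventricle under anaesthesia into EDTA. Plasma underwent MTBE extraction with butylparaben IS, then negative-ESI LC-MS/MS MRM. Noncompartmental analysis.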

A short description of data set [4]: Long-term stability of HHC in mice plasma at −30 ± 10 °C. The format is in vitro ADME. The settings on record: 20 days; for accuracy after storage / observed conc. after storage: n = 3. In short, it runs like this:
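Blank mouse plasma was spiked at 15 and 375 ng/mL (n = 3) and kept at −30 ± 10 °C for 20 days. Samples were then extracted with MTBE using butylparaben IS and quantified by LC-MS/MS against daily calibration curves. Results were compared with nominal values; acceptance was precision within 15% and accuracy within ±15%.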

Data set [5] in a line: Tissue distribution of HHC. The format is in vivo, mice. The conditions noted are these: male, mouse, ip, 40 mg/kg. In short, it runs like this: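 Mice were dosed 40 mg/kg IP in 0.1% DMSO/1% hydroxyethyl cellulose, and liver, kidney and brain were removed at the plasma sampling times (n = 4; brain n = 3). Tissues were homogenised 1:10 (w/w) in PBS. Brain was extracted like plasma; kidney and liver received acetone precipitation before MTBE extraction with butylparaben IS. Negative-ESI LC-MS/MS MRM, calibrated at 5–500 ng/mL. Noncompartmental parameters.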

A short description of data set [6]: Pharmacokinetics of HHC in plasma after single IP administration in mice. The format is in vivo. The settings on record: 40 mg/kg. In short, it runs like this: as §1
For data set [7] the following is noted: mice, cited from earlier work.
The conditions of data set [8]: oral administration, rats; cited from earlier work.
The conditions of data set [9]: rats, cited from earlier work.
The mark [10] stands for this setting: after intravenous curcumin 20 mg/kg.

Each structure is given as a SMILES string. Values joined by “and” are separate entries in the source; they are usually repeats but may differ in a detail not shown here. Equal values may be shown once. Read-outs that look alike come from different tables or passages of the source.

As usually defined, the AUC(0-inf) is the area under the concentration-time curve extrapolated to infinity. A low value points to low exposure. As usually defined, the AUC(0-t) is the area under the concentration-time curve up to a stated or last time point. One may read the Cmax as the peak of the concentration-time curve. The term MRT inf denotes a mean duration of stay, worked out from the concentration-time curve. Usually MRT last stands for a mean duration of stay, worked out from the concentration-time curve. As usually defined, the half-life is the time needed for the level to fall by half in the phase considered. What is called Tmax is the time at which the peak concentration occurs. Regarding `COc1cc(CCC(=O)CC(O)CCc2ccc(O)c(OC)c2)ccc1O` (stereo not shown) [HHC, hexahydrocurcumin], the “stability compared with curcumin” value in [1] is given as “superior stability to curcumin”. In addition, the “time stable in stock solution” value in [2] was “at least 22 days”. Also, the “observed conc. after storage” value was determined as 398.08 ± 1.45 ng/mL in [2] (nominal 375.00 ng/mL), 355.53 ± 34.51 ng/mL in data set [4] (HQC nominal 375.00 ng/mL) and 13.54 ± 1.03 ng/mL in [4] (LQC nominal 15.00 ng/mL). For the same compound, the accuracy after storage in [2] stood at 106.15%; in [4] (HQC nominal 375.00 ng/mL), 94.81%; in data set [4] (LQC nominal 15.00 ng/mL), 90.27%. In addition, the area under the curve AUC(0-inf) in data set [3] (male, mouse, po) was 142 ng·h/mL; in data set [5] (brain) it was 21.1 ng·h/mL. Further, the AUC(0-t) in [3] (male, mouse, po) is 127 ng·h/mL; in [5] (brain), 18.7 ng·h/mL. Moreover, the Cmax stood at 194 ± 43.5 ng/mL in data set [3] (male, mouse, po); 120 ± 54.1 ng/mL in [5] (brain); 1700 ± 897 ng/mL in data set [5] (kidney); 9300 ± 4290 ng/mL in [6] (male, mouse, ip). In addition, the MRT inf in data set [3] (male, mouse, po) is 2.58 h; in [5] (brain), 2.04 h; in data set [5] (kidney), 1.94 h; in [5] (liver), 2.67 h; in data set [6] (male, mouse, ip) it was 52.5 min. The mean residence time MRT last in data set [3] (male, mouse, po) was 1.61 h; in data set [5] (brain), 1.05 h; in data set [5] (kidney), 1.6 h; in data set [5] (liver) it was 2.6 h; in data set [6] (male, mouse, ip), 42.5 min. Besides, the half-life is roughly 130 min in data set [3] (male, mouse, po, T1/2, oral 40 mg/kg, mice, n = 4); roughly 130 min in data set [3] (male, mouse, po, half-life, oral 40 mg/kg, mice); 106 ± 58.8 min in [5] (brain); 102 ± 37.4 min in [5] (kidney); 104 ± 25.8 min in data set [5] (liver); roughly 91.2 min in data set [6] (male, mouse, ip, T1/2, IP 40 mg/kg, mice, n = 4). In data set [6] (male, mouse, ip, half-life, IP 40 mg/kg, mice), this compound gave a half-life of roughly 91.2 min. The time to peak (Tmax) in data set [3] (male, mouse, po, Tmax, oral 40 mg/kg, mice, n = 4) is roughly 15 min; in data set [5] (brain), 5 min; in data set [5] (kidney), 6.3 min; in data set [5] (liver) it was 5 min; in data set [6] (male, mouse, ip, Tmax, IP 40 mg/kg, mice, n = 4), roughly 5 min. Moreover, in [3] (oral vs IP, mice), the “percent relative bioavailability (AUC0–t oral / AUC0–t IP)” value turned out to be 12.28%. Further, the “stability in plasma samples” value in [4] is reported as “stable”. Besides, in data set [6] (mice, IP vs oral), the “Cmax after IP relative to oral administration” value was 47.90 times and 47.9 times.
Regarding `COc1cc(/C=C/C(=O)CC(=O)CCc2ccc(O)c(OC)c2)ccc1O` [dihydrocurcumin], in data set [7] (setting [10]), the “AUC0–∞” value was 6.0 ± 1.2 mg·min/L and the detection in kidneys entry is reported as “present”.
With `CCCCOC(=O)c1ccc(O)cc1` [IS, butylparaben, reference compound], in data set [2], the “time stable in stock solution” value is on record as “at least 22 days” and the accuracy after storage is 101.80%. The “observed conc. after storage” value in [2] (nominal 110.10 ng/mL) came out at 112.08 ± 0.90 ng/mL.
On to `COc1cc(CCC(=O)CC(=O)CCc2ccc(O)c(OC)c2)ccc1O` [tetrahydrocurcumin], for which, in data set [7] (setting [10]), the “AUC0–∞” value is on record as 12.0 ± 4.0 mg·min/L and the detection in liver result is recorded as “detectable”.
As for `COc1cc(/C=C/C(=O)CC(=O)/C=C/c2ccc(O)c(OC)c2)ccc1O` [curcumin], in data set [7] (setting [10]), the “AUC0–∞” value is 107.0 ± 18.3 mg·min/L. Also, the “T1/2,z” value in data set [7] (intravenous curcumin 20 mg/kg, plasma) was 32.3 ± 10.8 min. Further, in [8], the half-life is 32.7 min. In data set [9] (intravenous 10 mg/kg), the “elimination half-life (T1/2,β)” value is 44.5 ± 7.5 min. In addition, in data set [9] (oral 500 mg/kg), the Tmax is given as 41.7 ± 5.4 min and the “elimination half-life (T1/2,β)” value is reported as 28.1 ± 5.6 min. For the same compound, the oral bioavailability result in [9] is “approximately 1%”.
